According to ChEMBL document CHEMBL3352765, “Synthesis and evaluation of the cytotoxic activity of 1,2-furanonaphthoquinones tethered to 1,2,3-1H-triazoles in myeloid and lymphoid leukemia cell lines” (Eur J Med Chem, 2014):

System: not listed separately
Assay: Induction of hemolysis in lamb blood erythrocytes at 1000 uM incubated for 10 mins by microplate reader method
Type: cell-based, Ovis aries, Erythrocyte
Conditions: sheep, read-out: Activity
In short: (§1)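 Fresh lamb erythrocytes were collected by centrifugation at 1500 rpm for 15 min and washed three times in PBS with 10 mM glucose, pH 7.4. They were used at 4 × 10⁸/well in triplicate, with compounds at a final 1000 µM and retests at 200 µM. After centrifugation at 13,000 rpm for 15 min, supernatant absorbance was read at 540 nm. Results are given as % of complete hemolysis from water osmotic shock.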

Question: Which hemolysis at 10 min, 1000 µM does the source give for CCCCc1cn(C2C3=C(OC2(C)C)c2ccccc2C(=O)C3=O)nn1 (stereo unspecified) here?
Answer: < 5%

Question: Which hemolysis at 10 min, 1000 µM does the source give for CC(C)CC(C)(O)c1cn(C2C3=C(OC2(C)C)c2ccccc2C(=O)C3=O)nn1 (stereo unspecified) here?
Answer: < 5%

Question: With CC1(C)OC2=C(C(=O)C(=O)c3ccccc32)C1n1cc(COC2CCCCO2)nn1 (stereo unspecified) as the compound, how does the hemolysis at 10 min, 1000 µM read?
Answer: < 5%

Question: Which hemolysis at 10 min, 1000 µM does the source give for CCCCCc1ccc(-c2cn(C3C4=C(OC3(C)C)c3ccccc3C(=O)C4=O)nn2)cc1 (stereo unspecified) here?
Answer: > 5%

Question: With CC(C)(O)c1cn(C2C3=C(OC2(C)C)c2ccccc2C(=O)C3=O)nn1 (stereo unspecified) as the compound, how does the hemolysis at 10 min, 1000 µM read?
Answer: < 5%

Question: For CC1(C)OC2=C(C(=O)C(=O)c3ccccc32)C1n1cc(C2(O)CCCCC2)nn1 (stereo unspecified), which hemolysis at 10 min, 1000 µM is on record?
Answer: < 5%

Question: With CC1(C)OC2=C(C(=O)C(=O)c3ccccc32)C1n1cc(C2CCCCC2)nn1 (stereo unspecified) as the compound, how does the hemolysis at 10 min, 1000 µM read?
Answer: < 5%

Question: For CC1(C)OC2=C(C(=O)C(=O)c3ccccc32)C1n1cc(C2=CCCCC2)nn1 (stereo unspecified), which hemolysis at 10 min, 1000 µM is on record?
Answer: < 5%

Question: Which hemolysis at 10 min, 1000 µM does the source give for CCCc1cn(C2C3=C(OC2(C)C)c2ccccc2C(=O)C3=O)nn1 (stereo unspecified) here?
Answer: < 5%

Question: For CC1(C)OC2=C(C(=O)C(=O)c3ccccc32)C1n1cc(CO)nn1 (stereo unspecified), which hemolysis at 10 min, 1000 µM is on record?
Answer: < 5%

System: K562
Assay: Cytotoxicity against human K562 cells after 48 hrs by Alamar blue assay
Type: functional, cell-based
Conditions: K562, 48 h
In short: (§2)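 Cells were seeded and exposed to compounds for 48 h in total: K562 at 2.5 × 10⁴/well, KG1 at 5.0 × 10⁴/well. AlamarBlue was added 4 h (K562) or 6 h (KG1) before the end. Fluorescence was read at ex 560/em 590 nm. Triplicate wells at six or seven concentrations. Vehicle controls contained up to 1% DMSO and defined 100% survival. Readout was IC50.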

Question: For CCCCc1cn(C2C3=C(OC2(C)C)c2ccccc2C(=O)C3=O)nn1 (stereo unspecified), which IC50 is on record?
Answer: 3.78 µM

Question: Which IC50 does the source give for CC(C)CC(C)(O)c1cn(C2C3=C(OC2(C)C)c2ccccc2C(=O)C3=O)nn1 (stereo unspecified) here?
Answer: 1.91 µM

Question: For CC1(C)OC2=C(C(=O)C(=O)c3ccccc32)C1n1cc(COC2CCCCO2)nn1 (stereo unspecified), which IC50 is on record?
Answer: 1.84 µM

Question: With CCCCCc1ccc(-c2cn(C3C4=C(OC3(C)C)c3ccccc3C(=O)C4=O)nn2)cc1 (stereo unspecified) as the compound, how does the IC50 read?
Answer: 8.03 µM

Question: With CC(C)(O)c1cn(C2C3=C(OC2(C)C)c2ccccc2C(=O)C3=O)nn1 (stereo unspecified) as the compound, how does the IC50 read?
Answer: 2.43 µM

Question: For CC1(C)OC2=C(C(=O)C(=O)c3ccccc32)C1n1cc(C2(O)CCCCC2)nn1 (stereo unspecified), which IC50 is on record?
Answer: 1.53 µM

Question: With CC1(C)OC2=C(C(=O)C(=O)c3ccccc32)C1n1cc(C2CCCCC2)nn1 (stereo unspecified) as the compound, how does the IC50 read?
Answer: 3.8 µM

Question: With CC1(C)OC2=C(C(=O)C(=O)c3ccccc32)C1n1cc(C2=CCCCC2)nn1 (stereo unspecified) as the compound, how does the IC50 read?
Answer: 1.11 µM

Question: For CCCc1cn(C2C3=C(OC2(C)C)c2ccccc2C(=O)C3=O)nn1 (stereo unspecified), which IC50 is on record?
Answer: 60.9 µM

Question: With CC1(C)OC2=C(C(=O)C(=O)c3ccccc32)C1n1cc(CO)nn1 (stereo unspecified) as the compound, how does the IC50 read?
Answer: 1.58 µM

System: MOLT-4
Assay: Cytotoxicity against human MOLT4 cells after 48 hrs by Alamar blue assay
Type: functional, cell-based
Conditions: MOLT-4, 48 h
In short: (§3)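 Cells seeded at 2.5 × 10⁴/well and exposed to compounds for 48 h in total. AlamarBlue was added before the end of the 48 h (CCRF-CEM 2 h, MOLT-4 6 h). Resorufin fluorescence was read at ex 560/em 590 nm. Triplicate wells at six or seven concentrations. Controls were cells with medium and up to 1% DMSO. IC50 is the concentration killing 50% of cells.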

Question: For CCCCc1cn(C2C3=C(OC2(C)C)c2ccccc2C(=O)C3=O)nn1 (stereo unspecified), which IC50 is on record?
Answer: 1.92 µM

Question: Which IC50 does the source give for CC(C)CC(C)(O)c1cn(C2C3=C(OC2(C)C)c2ccccc2C(=O)C3=O)nn1 (stereo unspecified) here?
Answer: 1.47 µM

Question: Which IC50 does the source give for CC1(C)OC2=C(C(=O)C(=O)c3ccccc32)C1n1cc(COC2CCCCO2)nn1 (stereo unspecified) here?
Answer: 2.04 µM

Question: Which IC50 does the source give for CCCCCc1ccc(-c2cn(C3C4=C(OC3(C)C)c3ccccc3C(=O)C4=O)nn2)cc1 (stereo unspecified) here?
Answer: 2.62 µM

Question: For CC(C)(O)c1cn(C2C3=C(OC2(C)C)c2ccccc2C(=O)C3=O)nn1 (stereo unspecified), which IC50 is on record?
Answer: 2.16 µM

Question: With CC1(C)OC2=C(C(=O)C(=O)c3ccccc32)C1n1cc(C2(O)CCCCC2)nn1 (stereo unspecified) as the compound, how does the IC50 read?
Answer: 2.58 µM

Question: For CC1(C)OC2=C(C(=O)C(=O)c3ccccc32)C1n1cc(C2CCCCC2)nn1 (stereo unspecified), which IC50 is on record?
Answer: 2.13 µM

Question: With CC1(C)OC2=C(C(=O)C(=O)c3ccccc32)C1n1cc(C2=CCCCC2)nn1 (stereo unspecified) as the compound, how does the IC50 read?
Answer: 0.28 µM

Question: With CCCc1cn(C2C3=C(OC2(C)C)c2ccccc2C(=O)C3=O)nn1 (stereo unspecified) as the compound, how does the IC50 read?
Answer: 1.47 µM

Question: For CC1(C)OC2=C(C(=O)C(=O)c3ccccc32)C1n1cc(CO)nn1 (stereo unspecified), which IC50 is on record?
Answer: 1.35 µM

System: CCRF-CEM
Assay: Cytotoxicity against human CCRF-CEM cells after 48 hrs by Alamar blue assay
Type: functional, cell-based
Conditions: not given
In short: as §3

Question: Which IC50 does the source give for CCCCc1cn(C2C3=C(OC2(C)C)c2ccccc2C(=O)C3=O)nn1 (stereo unspecified) here?
Answer: 3.73 µM

Question: Which IC50 does the source give for CC(C)CC(C)(O)c1cn(C2C3=C(OC2(C)C)c2ccccc2C(=O)C3=O)nn1 (stereo unspecified) here?
Answer: 1.77 µM

Question: For CC1(C)OC2=C(C(=O)C(=O)c3ccccc32)C1n1cc(COC2CCCCO2)nn1 (stereo unspecified), which IC50 is on record?
Answer: 3.16 µM

Question: With CCCCCc1ccc(-c2cn(C3C4=C(OC3(C)C)c3ccccc3C(=O)C4=O)nn2)cc1 (stereo unspecified) as the compound, how does the IC50 read?
Answer: 13.8 µM

Question: Which IC50 does the source give for CC(C)(O)c1cn(C2C3=C(OC2(C)C)c2ccccc2C(=O)C3=O)nn1 (stereo unspecified) here?
Answer: 1.73 µM

Question: Which IC50 does the source give for CC1(C)OC2=C(C(=O)C(=O)c3ccccc32)C1n1cc(C2(O)CCCCC2)nn1 (stereo unspecified) here?
Answer: 2.79 µM

Question: With CC1(C)OC2=C(C(=O)C(=O)c3ccccc32)C1n1cc(C2CCCCC2)nn1 (stereo unspecified) as the compound, how does the IC50 read?
Answer: 1.97 µM

Question: For CC1(C)OC2=C(C(=O)C(=O)c3ccccc32)C1n1cc(C2=CCCCC2)nn1 (stereo unspecified), which IC50 is on record?
Answer: 12.6 µM

Question: For CCCc1cn(C2C3=C(OC2(C)C)c2ccccc2C(=O)C3=O)nn1 (stereo unspecified), which IC50 is on record?
Answer: 3.14 µM

Question: Which IC50 does the source give for CC1(C)OC2=C(C(=O)C(=O)c3ccccc32)C1n1cc(CO)nn1 (stereo unspecified) here?
Answer: 1.53 µM

System: not listed separately
Assay: Cytotoxicity against human KG1 cells after 48 hrs by Alamar blue assay
Type: functional, cell-based
Conditions: KG-1, 48 h
In short: as §2

Question: With CCCCc1cn(C2C3=C(OC2(C)C)c2ccccc2C(=O)C3=O)nn1 (stereo unspecified) as the compound, how does the IC50 read?
Answer: 3.79 µM

Question: With CC(C)CC(C)(O)c1cn(C2C3=C(OC2(C)C)c2ccccc2C(=O)C3=O)nn1 (stereo unspecified) as the compound, how does the IC50 read?
Answer: 1.32 µM

Question: With CC1(C)OC2=C(C(=O)C(=O)c3ccccc32)C1n1cc(COC2CCCCO2)nn1 (stereo unspecified) as the compound, how does the IC50 read?
Answer: 5.63 µM

Question: Which IC50 does the source give for CCCCCc1ccc(-c2cn(C3C4=C(OC3(C)C)c3ccccc3C(=O)C4=O)nn2)cc1 (stereo unspecified) here?
Answer: 3.92 µM

Question: With CC(C)(O)c1cn(C2C3=C(OC2(C)C)c2ccccc2C(=O)C3=O)nn1 (stereo unspecified) as the compound, how does the IC50 read?
Answer: 2 µM

Question: With CC1(C)OC2=C(C(=O)C(=O)c3ccccc32)C1n1cc(C2(O)CCCCC2)nn1 (stereo unspecified) as the compound, how does the IC50 read?
Answer: 4.92 µM

Question: For CC1(C)OC2=C(C(=O)C(=O)c3ccccc32)C1n1cc(C2CCCCC2)nn1 (stereo unspecified), which IC50 is on record?
Answer: 7.62 µM

Question: For CC1(C)OC2=C(C(=O)C(=O)c3ccccc32)C1n1cc(C2=CCCCC2)nn1 (stereo unspecified), which IC50 is on record?
Answer: 8.41 µM

Question: For CCCc1cn(C2C3=C(OC2(C)C)c2ccccc2C(=O)C3=O)nn1 (stereo unspecified), which IC50 is on record?
Answer: 1.55 µM

Question: With CC1(C)OC2=C(C(=O)C(=O)c3ccccc32)C1n1cc(CO)nn1 (stereo unspecified) as the compound, how does the IC50 read?
Answer: 5.33 µM

System: PBMC
Assay: Cytotoxicity against normal human PBMC assessed as reduction in cell viability at 10 times anti-leukemic IC50 after 48 hrs by Alamar blue assay
Type: cell-based
Conditions: not given
In short: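 Gradient-isolated donor PBMCs (three donors), 5 × 10⁴/well in RPMI 1640 with 10% inactivated FBS. […] Viability was measured by AlamarBlue with 24 h dye incubation and fluorescence at ex 560/em 590 nm.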

Question: Which Activity does the source give for CCCCc1cn(C2C3=C(OC2(C)C)c2ccccc2C(=O)C3=O)nn1 (stereo unspecified) here?
Answer: > 80%

Question: For CC(C)CC(C)(O)c1cn(C2C3=C(OC2(C)C)c2ccccc2C(=O)C3=O)nn1 (stereo unspecified), which Activity is on record?
Answer: > 80%

Question: With CC1(C)OC2=C(C(=O)C(=O)c3ccccc32)C1n1cc(COC2CCCCO2)nn1 (stereo unspecified) as the compound, how does the Activity read?
Answer: > 80%

Question: For CCCCCc1ccc(-c2cn(C3C4=C(OC3(C)C)c3ccccc3C(=O)C4=O)nn2)cc1 (stereo unspecified), which Activity is on record?
Answer: > 80%

Question: Which Activity does the source give for CC(C)(O)c1cn(C2C3=C(OC2(C)C)c2ccccc2C(=O)C3=O)nn1 (stereo unspecified) here?
Answer: > 80%

Question: For CC1(C)OC2=C(C(=O)C(=O)c3ccccc32)C1n1cc(C2(O)CCCCC2)nn1 (stereo unspecified), which Activity is on record?
Answer: > 80%

Question: For CC1(C)OC2=C(C(=O)C(=O)c3ccccc32)C1n1cc(C2CCCCC2)nn1 (stereo unspecified), which Activity is on record?
Answer: Non-toxic

Question: Which Activity does the source give for CC1(C)OC2=C(C(=O)C(=O)c3ccccc32)C1n1cc(C2=CCCCC2)nn1 (stereo unspecified) here?
Answer: > 80%

Question: Which Activity does the source give for CCCc1cn(C2C3=C(OC2(C)C)c2ccccc2C(=O)C3=O)nn1 (stereo unspecified) here?
Answer: > 80%

Question: Which Activity does the source give for CC1(C)OC2=C(C(=O)C(=O)c3ccccc32)C1n1cc(CO)nn1 (stereo unspecified) here?
Answer: > 80%

System: not listed separately
Assay: Induction of hemolysis in lamb blood erythrocytes at 200 uM incubated for 10 mins by microplate reader method
Type: cell-based, Ovis aries
Conditions: sheep, erythrocyte
In short: as §1

Question: For CCCCCc1ccc(-c2cn(C3C4=C(OC3(C)C)c3ccccc3C(=O)C4=O)nn2)cc1 (stereo unspecified), which Activity is on record?
Answer: Non-toxic
